Data reported in ChEMBL document CHEMBL1687814, “Testing nucleoside analogues as inhibitors of Bacillus anthracis spore germination in vitro and in macrophage cell culture” (Antimicrob Agents Chemother, 2010).
Activity calls are given as the source filed them. No cut-off for these calls is given here.

Assays:
Bacillus anthracis [1] = experiment: Inhibition of inosine/L-alanine-induced Bacillus anthracis Sterne 34F2 spore germination pretreated for 15 mins before inosine/L-alanine challenge; type: functional, organism-based
Bacillus anthracis [2] = experiment: Antibacterial activity against Bacillus anthracis Sterne 34F2 infected in mouse J774A.1 cells assessed as protection against bacteria-induced cytotoxicity using propidium iodide staining after 3 hrs measured every hours for up to 7 hrs; type: functional, organism-based
Bacillus anthracis [3] = experiment: Activation of Bacillus anthracis Sterne 34F2 spore germination after 1 hr; type: functional, organism-based
J774.A1 = experiment: Cytotoxicity against mouse J774A1 cells; type: cell-based
Method in brief: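 Uninfected J774A.1 macrophages, seeded at 8 × 10^5 cells/ml in serum-free DMEM, were given analogues at various final concentrations. Necrosis was assessed by 20 μM propidium iodide fluorescence at 617 nm, in parallel with the infected wells.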

[4] = Increase of Bacillus anthracis Sterne 34F2-induced cytotoxicity in mouse J774A.1 cells using propidium iodide staining measured after 5 hrs infection; type: cell-based; conditions: bacillus anthracis str. sterne
Bacillus anthracis [5] = experiment: Ratio of IC50 for inosine/L-alanine-induced Bacillus anthracis Sterne 34F2 spore germination to IC50 for Bacillus anthracis Sterne 34F2 infected in mouse J774A.1 cells assessed as protection against bacteria-induced cytotoxicity; type: functional
[6] = Bacillus anthracis, Sterne 34F2, J774.A1, read-out: IC50
[7] = Bacillus anthracis, Sterne 34F2, read-out: IC50

SMILES	IC50 (Bacillus anthracis [1])	IC50 (Bacillus anthracis [2])	Activity (Bacillus anthracis [3])	Activity (J774.A1)	IC50 (Bacillus anthracis [2]; [6]) [µM]	IC50 (Bacillus anthracis [1]; [7]) [µM]	Activity [4]	Ratio IC50 (Bacillus anthracis [5])
Nc1ncnc2c1nc(N)n2[C@@H]1O[C@H](CO)[C@@H](O)[C@H]1O	Not Active	Not Active	inactive	Non-toxic				
Nc1ncnc2c1ncn2[C@@H]1O[C@H](CO)[C@@H](O)[C@H]1O [ADENOSINE]	Not Active	Not Active		Non-toxic				
Nc1nc2nc[nH]c2c(=S)[nH]1 [THIOGUANINE]	Not Active			Non-toxic	2			
CCOC(=O)C1CCCN(c2ncnc3c2ncn3[C@@H]2O[C@H](CO)[C@@H](O)[C@H]2O)C1 (stereo partly drawn)		Not Active		Non-toxic		700		
OC[C@H]1O[C@@H](n2cnc3c(O)ncnc32)[C@H](O)[C@@H]1O [INOSINE]				Non-toxic				
O=C(Nc1ncnc2c1ncn2[C@@H]1O[C@H](CO)[C@@H](O)[C@H]1O)c1ccccc1		Not Active		Non-toxic		1140	Toxic	
Nc1nc(=O)[nH]c2c1ncn2[C@@H]1O[C@H](CO)[C@@H](O)[C@H]1O [ISOGUANOSINE]	Not Active	Not Active		Non-toxic				
CC(=O)N1CCN(c2ncnc3c2ncn3[C@@H]2O[C@H](CO)[C@@H](O)[C@H]2O)CC1		Not Active		Non-toxic		50		
O=c1cc[nH]c(=S)[nH]1 [THIOURACIL]	Not Active	Not Active	inactive	Non-toxic				
OC[C@H]1O[C@@H](n2cnc3c(O)nc(O)nc32)[C@H](O)[C@@H]1O [XANTHOSINE]		Not Active		Non-toxic		7190		
c1ccc(CNc2ncnc3nc[nH]c23)cc1 [6-BENZYLAMINOPURINE]		Not Active		Non-toxic		1550		
Nc1nc2c(ncn2COC(CO)CO)c(=O)[nH]1 [GANCICLOVIR]	Not Active	Not Active		Non-toxic				
Nc1nc2c(ncn2[C@@H]2O[C@H](CO)[C@@H](O)[C@H]2O)c(=S)[nH]1 [THIOGUANOSINE]				Non-toxic	4	1000		300
Nc1nc(Cl)c2ncn([C@@H]3O[C@H](CO)[C@@H](O)[C@H]3O)c2n1				Non-toxic	190	890		
O=c1ncnc2n([C@H]3O[C@@H](CO)[C@H](O)[C@@H]3O)[nH]cc1-2 [ALLOPURINOL RIBOSIDE]	Not Active			Non-toxic	650			
CSc1ncnc2c1ncn2[C@@H]1O[C@H](CO)[C@@H](O)[C@H]1O		Not Active		Non-toxic		320		
OC[C@H]1O[C@@H](n2cnc3c(SCc4ccccc4)ncnc32)[C@H](O)[C@@H]1O [6-BENZYLTHIOINOSINE]				Non-toxic	1040	50		
Nc1nc2c(nc(O)n2[C@@H]2O[C@H](CO)[C@@H](O)[C@H]2O)c(=O)[nH]1 [8-HYDROXYGUANOSINE]	Not Active	Not Active		Non-toxic			Toxic	
CSc1nc2ccccc2[nH]1	Not Active	Not Active		Non-toxic				
C[C@@H](N)C(=O)O [D-ALANINE]				Non-toxic	20	20		
CN(Cc1ccccc1)c1ncnc2c1ncn2[C@@H]1O[C@H](CO)[C@@H](O)[C@H]1O		Not Active		Non-toxic		120	Toxic	
OC[C@H]1O[C@@H](n2cnc3c(N4CCCCC4)ncnc32)[C@H](O)[C@@H]1O		Not Active		Non-toxic		1090		
Nc1nc(N)c2ncn([C@@H]3O[C@H](CO)[C@@H](O)[C@H]3O)c2n1		Not Active		Non-toxic		700		

SMILES	IC50 (Bacillus anthracis [1])	IC50 (Bacillus anthracis [2])	Activity (Bacillus anthracis [3])	Activity (J774.A1)	IC50 (Bacillus anthracis [2]; [6]) [µM]	IC50 (Bacillus anthracis [1]; [7]) [µM]	Activity [4]	Ratio IC50 (Bacillus anthracis [5])
Sc1ccncc1 [4-MERCAPTOPYRIDINE]	Not Active	Not Active	inactive	Non-toxic				
Oc1ncnc2[nH]ncc12 [ALLOPURINOL]	Not Active	Not Active		Non-toxic				
CNc1ncnc2c1ncn2[C@@H]1O[C@H](CO)[C@@H](O)[C@H]1O		Not Active		Non-toxic		190		
CCN(CC)c1ncnc2c1ncn2[C@@H]1O[C@H](CO)[C@@H](O)[C@H]1O		Not Active		Non-toxic		310		
Sc1ncccn1 [2-MERCAPTOPYRIMIDINE]	Not Active	Not Active	inactive	Non-toxic				
CCCN(CCC)c1ncnc2c1ncn2[C@@H]1O[C@H](CO)[C@@H](O)[C@H]1O		Not Active		Non-toxic		760		
Sc1nc2ccccc2[nH]1 [2-MERCAPTOBENZIMIDAZOLE]	Not Active	Not Active		Non-toxic				
Sc1ncnc2nc[nH]c12 [MERCAPTOPURINE ANHYDROUS]	Not Active			Non-toxic	400			
OC[C@H]1O[C@@H](n2cnc3c(Cl)ncnc32)[C@H](O)[C@@H]1O	Not Active	Not Active		Non-toxic				
COc1nc(N)nc2c1ncn2[C@@H]1O[C@H](CO)[C@@H](O)[C@H]1O		Not Active		Non-toxic		350		
Nc1nc(Cl)c2nc[nH]c2n1 [6-CHLOROGUANINE]	Not Active			Non-toxic	200			
Nc1ncc2ncn([C@@H]3O[C@H](CO)[C@@H](O)[C@H]3O)c2n1		Not Active		Non-toxic		380		
Sc1ccccn1 [2-MERCAPTOPYRIDINE]	Not Active	Not Active	inactive	Non-toxic				
CC(C)=CCNc1ncnc2c1ncn2[C@@H]1O[C@H](CO)[C@@H](O)[C@H]1O [RIBOPRINE]		Not Active		Non-toxic		360		
OC[C@H]1O[C@@H](n2cnc3c(S)ncnc32)[C@H](O)[C@@H]1O [THIOINOSINE]	Not Active			Non-toxic	40			
CN(C)c1ncnc2c1ncn2[C@@H]1O[C@H](CO)[C@@H](O)[C@H]1O	Not Active	Not Active		Non-toxic				
Nc1nc2c(ncn2[C@@H]2O[C@H](CO)[C@@H](O)[C@H]2O)c(=O)[nH]1 [GUANOSINE]	Not Active	Not Active		Non-toxic				
Nc1cc(S)nc(N)n1	Not Active	Not Active	inactive	Non-toxic				
OC[C@H]1O[C@@H](n2cnc3cncnc32)[C@H](O)[C@@H]1O [NEBULARINE]	Not Active	Not Active		Non-toxic				
N#Cc1ncnc2nc[nH]c12	Not Active	Not Active		Non-toxic				
C[n+]1cn([C@@H]2O[C@H](CO)[C@@H](O)[C@H]2O)c2nc[nH]c(=O)c21	Not Active	Not Active		Non-toxic				
Nc1ncnc2c1ccn2[C@@H]1O[C@H](CO)[C@@H](O)[C@H]1O [TUBERCIDIN]	Not Active	Not Active		Non-toxic				
